Data from ChEMBL document CHEMBL1129980, “New non-peptide endothelin-A receptor antagonists: synthesis, biological properties, and structure-activity relationships of 5-(dimethylamino)-N-pyridyl-,-N-pyrimidinyl-,-N-pyridazinyl-, and -N-pyrazinyl-1-naphthalenesulfonamides” (J Med Chem, 1997).

Experiments:
[1] = molecular target: T1, Endothelin-1 receptor (Homo sapiens) (UniProt P25101); assay: Percent inhibition at 10 uM of displacement of radiolabeled endothelin-1 [125-I]ET-1 from membranes prepared from cloned human Endothelin A receptor expressed in mouse erythroleukemic (MEL) cells; type: cell membranes
T1 sequence (whole entry): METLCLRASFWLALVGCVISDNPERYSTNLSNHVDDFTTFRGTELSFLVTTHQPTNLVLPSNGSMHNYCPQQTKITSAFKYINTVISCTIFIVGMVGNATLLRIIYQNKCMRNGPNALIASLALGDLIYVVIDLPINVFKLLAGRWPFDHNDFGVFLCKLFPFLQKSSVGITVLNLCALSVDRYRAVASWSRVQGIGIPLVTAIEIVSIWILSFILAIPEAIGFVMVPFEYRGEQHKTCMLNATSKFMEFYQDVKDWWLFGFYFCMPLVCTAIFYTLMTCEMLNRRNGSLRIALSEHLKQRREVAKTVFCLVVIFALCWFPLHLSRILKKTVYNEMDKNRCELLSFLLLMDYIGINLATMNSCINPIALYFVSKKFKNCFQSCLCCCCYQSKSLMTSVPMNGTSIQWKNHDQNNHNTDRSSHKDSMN

Endothelin-1 receptor [2] = molecular target: T2, Endothelin-1 receptor (Homo sapiens, UniProt P25101); assay: Inhibition of specific binding of [125-I]ET-1 to human endothelin A receptor
T2 sequence (P25101 whole entry): T1 sequence (whole entry)

Rattus norvegicus [3] = assay: Mean dose ratio(MDR) for inhibition of pressor response 0.5 hr after oral administration of compound at 10 mg/kg to conscious, normotensive rats; type: functional
How it was run: (§1)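 Male Alderley Park Wistar rats (220–260 g, n = 6) were catheterized (arterial and venous) under Saffan anesthesia and tested conscious. Cumulative big ET-1 i.v. dose–response curves (0.1–4.0 nmol/kg) were run before and at set times after oral compound. The big ET-1 dose raising mean arterial pressure by 30 mmHg gave the dose-ratio shift, averaged to a mean dose ratio.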

Rattus norvegicus [4] = assay: Mean dose ratio(MDR) for inhibition of pressor response 1 hr after oral administration of compound at 10 mg/kg to conscious, normotensive rats; type: functional; how it was run: as §1
Rattus norvegicus [5] = assay: Mean dose ratio(MDR) for inhibition of pressor response 5 hr after oral administration of compound at 10 mg/kg to conscious, normotensive rats; type: functional; how it was run: as §1
Rattus norvegicus [6] = assay: Mean dose ratio(MDR) for inhibition of pressor response 5 min after intravenous administration of compound at 10 mg/kg to pithed rats; type: functional
How it was run: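 Male Alderley Park Wistar rats (280–320 g, n = 4) were pithed under halothane, with arterial and venous catheters placed. Cumulative big ET-1 dose–response curves (0.1–4.0 nmol/kg) were run before and 5 min after i.v. compound. The big ET-1 dose raising mean arterial pressure by 30 mmHg gave the dose ratio, reported as a mean with 95% confidence limits.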

[7] = Acidity constant was measured; type: ADME
Rattus norvegicus [8] = assay: Mean dose ratio(MDR) for inhibition of pressor response 3 hr after oral administration of compound at 10 mg/kg to conscious, normotensive rats; type: functional; how it was run: as §1
Cavia porcellus = species on record: Cavia porcellus; assay: Antagonism of ET-A induced contractile response in guinea pig portal vein; type: functional; conditions: read-out: pA2 (converted)
How it was run: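 A portal vein ring (about 4 mm) from guinea pigs of either sex (>250 g, n = 3–6) was held for isometric recording of circular muscle in oxygenated Krebs (95% O2/5% CO2) at 32 °C. After about 1.5 h equilibration, a cumulative partial big ET-1 curve was run in 3-fold steps up to >100 mg tension.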

Endothelin-1 receptor [9] = molecular target: T2, Endothelin-1 receptor; assay: Inhibition of specific binding of [125-I] ET-1 to human Endothelin A receptor
How it was run: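 Membranes from mouse erythroleukemic MEL-C88 cells expressing cloned human ETA were incubated with [125I]ET-1 (30 pM final) and competing ligands for 180 min at 30 °C. Incubation was stopped by filtration through GF/B filters, and bound radioligand was counted by gamma counting. pIC50 was taken from inhibition of specific binding; n is given per compound.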

Structure (SMILES) | inhibition [1] | IC50 (Endothelin-1 receptor [2]) | further results
CN(C)c1cccc2c(S(=O)(=O)Nc3cccnc3)cccc12 | < 30% |  | 
CN(C)c1cccc2c(S(=O)(=O)Nc3ncccn3)cccc12 | 54% |  | 
CN(C)c1cccc2c(S(=O)(=O)Nc3ccccn3)cccc12 | < 30% |  | 
CN(C)c1cccc2c(S(=O)(=O)Nc3ccc(I)cn3)cccc12 | 84% | 5.01 µM | 
Cc1noc(NS(=O)(=O)c2cccc3c(N(C)C)cccc23)c1C [BMS-182874] | 98% |  | MDR (Rattus norvegicus [3]): 3.37; MDR (Rattus norvegicus [4]): 2.28; MDR (Rattus norvegicus [5]): 1.55; MDR (Rattus norvegicus [6]): 2.68; pKa [7]: 4.5; MDR (Rattus norvegicus [8]): 2.18
COc1nc(Br)cnc1NS(=O)(=O)c1cccc2ccccc12 | 83% |  | 
CN(C)c1cccc2c(S(=O)(=O)Nc3cccnn3)cccc12 | < 30% |  | 
CN(C)c1cccc2c(S(=O)(=O)Nc3ncc(Br)[nH]c3=O)cccc12 |  | 5.01 µM | 
CN(C)c1cccc2c(S(=O)(=O)Nc3ccc(Cl)cc3)cccc12 | 30% | 7.94 µM | 
CCCc1nc(Br)cnc1NS(=O)(=O)c1cccc2c(N(C)C)cccc12 | < 30% |  | 
CN(C)c1cccc2c(S(=O)(=O)Nc3ncc(Br)nc3O)cccc12 | 81% |  | 
CN(C)c1cccc2c(S(=O)(=O)Nc3ccc(C#N)nn3)cccc12 | < 30% |  | 
CCN(C)c1cccc2c(S(=O)(=O)Nc3ncc(Br)nc3OC)cccc12 | 99% |  | IC50 (Endothelin-1 receptor [9]): 0.0126 µM
CN(C)c1cccc2c(S(=O)(=O)Nc3ncc(Br)nc3C#N)cccc12 | < 30% |  | 
CN(C)c1cccc2c(S(=O)(=O)Nc3ncc(Br)nc3OCc3ccccc3)cccc12 | < 30% |  | 
CCOc1ccc(NS(=O)(=O)c2cccc3c(N(C)C)cccc23)nn1 | 64% | 3.98 µM | 
Cc1nc(NS(=O)(=O)c2cccc3c(N(C)C)cccc23)ccc1Br | 54% | 10 µM | 
CN(C)c1cccc2c(S(=O)(=O)Nc3ccc(Br)cc3)cccc12 | 72% | 3.16 µM | 
Cc1cc(NS(=O)(=O)c2cccc3c(N(C)C)cccc23)nnc1Cl | 64% | 5.01 µM | 

Continued by falling IC50 (Endothelin-1 receptor [2]), values first:

inhibition [1] | IC50 (Endothelin-1 receptor [2]) | Structure (SMILES) | further results
68% | 2.51 µM | CCc1nc(Br)cnc1NS(=O)(=O)c1cccc2c(N(C)C)cccc12 | 
95% | 2 µM | CN(C)c1cccc2c(S(=O)(=O)Nc3ccc(Cl)cn3)cccc12 | 
80% | 2 µM | CN(C)c1cccc2c(S(=O)(=O)Nc3ncc(Br)cn3)cccc12 | 
84% | 1.58 µM | CN(C)c1cccc2c(S(=O)(=O)Nc3ncc(Cl)cn3)cccc12 | 
68% | 1.58 µM | Cc1ccc(NS(=O)(=O)c2cccc3c(N(C)C)cccc23)nn1 | 
79% | 1.58 µM | Cc1ccc(NS(=O)(=O)c2cccc3c(N(C)C)cccc23)nc1 | 
91% | 1.58 µM | CN(C)c1cccc2c(S(=O)(=O)Nc3ccc(Br)cn3)cccc12 | 
91% | 1.26 µM | Cc1cnc(NS(=O)(=O)c2cccc3c(N(C)C)cccc23)cn1 | 
81% | 1.26 µM | CN(C)c1cccc2c(S(=O)(=O)Nc3ccc(Cl)nc3)cccc12 | 
58% | 1 µM | CN(C)c1cccc2c(S(=O)(=O)Nc3cnccn3)cccc12 | 
88% | 0.631 µM | CN(C)c1cccc2c(S(=O)(=O)Nc3cnc(Br)nc3)cccc12 | 
96% | 0.631 µM | Cc1nc(Br)cnc1NS(=O)(=O)c1cccc2c(N(C)C)cccc12 | 
92% | 0.501 µM | CCOc1nc(Br)cnc1NS(=O)(=O)c1cccc2c(N(C)C)cccc12 | 
89% | 0.398 µM | Cc1cc(Cl)nnc1NS(=O)(=O)c1cccc2c(N(C)C)cccc12 | 
94% | 0.316 µM | Cc1cc(Br)cnc1NS(=O)(=O)c1cccc2c(N(C)C)cccc12 | 
92% | 0.316 µM | COc1ccc(NS(=O)(=O)c2cccc3c(N(C)C)cccc23)nn1 | 
95% | 0.251 µM | CN(C)c1cccc2c(S(=O)(=O)Nc3ccc(Br)nc3)cccc12 | 
95% | 0.251 µM | CN(C)c1cccc2c(S(=O)(=O)Nc3ccc(Br)nn3)cccc12 | 
70% | 0.2 µM | CN(C)c1cccc2c(S(=O)(=O)Nc3ccc(Cl)nn3)cccc12 | 
97% | 0.158 µM | CN(C)c1cccc2c(S(=O)(=O)Nc3cnc(Cl)cn3)cccc12 | 
96% | 0.126 µM | CN(C)c1cccc2c(S(=O)(=O)Nc3cnc(Br)cn3)cccc12 | 
93% | 0.0631 µM | COc1nc(Br)cnc1NS(=O)(=O)c1cccc2c(N(C)C)cccc12 | 
100% | 0.0158 µM | CNc1cccc2c(S(=O)(=O)Nc3ncc(Br)nc3OC)cccc12 | 
97% | 0.01 µM | COc1nc(Cl)cnc1NS(=O)(=O)c1cccc2c(N(C)C)cccc12 | MDR (Rattus norvegicus [3]): 3.91; Kb (Cavia porcellus): 0.0631 µM; MDR (Rattus norvegicus [4]): 4.42; MDR (Rattus norvegicus [5]): 2.07; MDR (Rattus norvegicus [6]): 8.87; pKa [7]: 5; MDR (Rattus norvegicus [8]): 2.54
98% | 0.00794 µM | COc1nc(C)cnc1NS(=O)(=O)c1cccc2c(N(C)C)cccc12 | 
95% | 0.00251 µM | CCNc1cccc2c(S(=O)(=O)Nc3ncc(Br)nc3OC)cccc12 | 
